From PubChem
Most compounds without a hit are left out; they make up all but 4.1% or so of the library.
MrgX1 antagonist = human MrgX1 receptor antagonism, primary screen; Q96LB2; MRGX1-HEK293 calcium flux, Fluo-4, BAM8-22 antagonism; hits give low values; B-score at 10 µM; 310,000 compounds, 1.3% hits; AID 588676;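 active means calcium-response B-score plate-corrected more than 3 library SD below zero, starting fluorescence within 5 deviations, no agonist response on first addition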;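 further: peak minus trough fluorescence over baseline after final BAM8-22 challenge near maximal dose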
MrgX1 ag = agonists of human MrgX1 receptor; 310,000 compounds, 0.44% hits; AID 588627; MrgX1-HEK293 cells, Fluo-4 calcium fluorescence, agonist mode; hits give high values; B-score at 10 µM; Q96LB2;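 active means calcium response B-score plate-corrected fluorescence ratio at least 3 library SD, with starting fluorescence B-score inside 5 SD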
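Material: HEK293 cells stably expressing human MrgX1 receptor | Quantity: 15,000 cells per well | Times: Cells plated overnight, dye loaded 0.5 h 37 °C, 0.5 h room temperature | Measured by: Kinetic Fluo-4 NW fluorescence of intracellular calcium | Control set: Positive and negative controls per plate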
Kir21 inh = blocks the mouse Kir2.1 inward-rectifier potassium channel; 310,000 compounds, 0.85% hits; P35561; HEK293-Kir2.1, FluxOR thallium flux fluorescence; hits give low values; B-score at 10 µM;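 active means fluorescence ratio B-score at or below minus 3 SD of library scores, with starting-brightness B-score within 2 SD, cut at about -4.2 in these data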;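 further: channel flux triggered by added potassium and thallium sulfate stimulus; B-score of peak minus minimum fluorescence over baseline after thallium stimulus; more negative B-score means stronger Kir2.1 block with less thallium influx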
Target sequence (P35561 whole entry, looked up): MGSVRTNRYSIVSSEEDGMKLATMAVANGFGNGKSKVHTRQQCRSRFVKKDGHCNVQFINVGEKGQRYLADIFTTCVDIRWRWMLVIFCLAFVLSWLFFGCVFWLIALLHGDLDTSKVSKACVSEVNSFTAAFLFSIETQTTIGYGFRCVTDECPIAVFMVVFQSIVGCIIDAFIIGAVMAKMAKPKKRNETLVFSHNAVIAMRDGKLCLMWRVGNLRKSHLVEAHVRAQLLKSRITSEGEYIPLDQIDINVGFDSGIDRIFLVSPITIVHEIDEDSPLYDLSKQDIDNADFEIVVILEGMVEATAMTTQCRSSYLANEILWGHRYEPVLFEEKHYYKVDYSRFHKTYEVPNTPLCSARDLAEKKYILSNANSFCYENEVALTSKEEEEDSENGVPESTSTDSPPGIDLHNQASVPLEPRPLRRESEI
RGS4 pot = potentiators or activators of RGS4; HEK293 M3R/inducible RGS4, carbachol calcium flux Fluo4; hits give low values; B-score at 10 µM; 310,000 compounds, 0.92% hits;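 active means B-score of the integrated calcium signal more than 4 SD below the library mean, with starting fluorescence not abnormally high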;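 further: negative B-score means reduced calcium response which marks RGS4 activation or potentiation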
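Test system: HEK293 cells with stable M3R and inducible RGS4; also added: carbachol at ECmax as muscarinic agonist stimulus; schedule: dye loading 30 min 37 °C, buffer rest 30 min RT; technique: kinetic calcium fluorescence imaging with Fluo4-AM dye, 2 µM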
MrgX1 allo act = human MrgX1 positive allosteric modulation, primary screen. Q96LB2. MrgX1-HEK293, Fluo-4 calcium flux, FDSS; hits give high values. B-score at 10 µM. 310,000 compounds, 0.63% hits. AID 588675;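 active means plate-corrected calcium response at least 3 library SD above typical, normal starting fluorescence, not activating the receptor alone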;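 further: compound read alongside a low EC10 to EC30 dose of BAM8-22 agonist; peak minus trough fluorescence over baseline measured at the second addition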
RGS4 block = inhibitors of human RGS4; B-score at 10 µM; 310,000 compounds, 0.45% hits; HEK293 M3R/RGS4 inducible, Fluo-4 calcium flux; hits give high values; triggered by carbachol at its EC20; P49798;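 active means B-score, a plate-corrected calcium signal, over three deviations above library mean, with baseline fluorescence within five deviations of library mean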;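 further: RGS4 expression induced by doxycycline in cells with stable M3 receptor; B-score is computed from the integrated fluorescence ratio over baseline after carbachol; higher B-score means a larger calcium signal and so more RGS4 inhibition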
Target sequence (P49798 whole entry, looked up): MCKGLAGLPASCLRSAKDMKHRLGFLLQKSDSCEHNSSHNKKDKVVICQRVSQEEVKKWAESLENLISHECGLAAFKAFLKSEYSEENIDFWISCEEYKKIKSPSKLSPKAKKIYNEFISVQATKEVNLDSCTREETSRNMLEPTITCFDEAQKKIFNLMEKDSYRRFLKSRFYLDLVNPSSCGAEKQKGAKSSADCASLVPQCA
MrgX1 antag conf = human MrgX1 receptor antagonism, re-confirmation screen; shares compounds with MrgX1 antagonist; MrgX1-HEK293, BAM8-22 calcium flux, Fluo-4; hits give low values; remaining BAM8-22 calcium response % of control (hits give low values), % at 10 µM; 2,300 compounds, 19% hits;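 active means remaining agonist calcium response no higher than 100% minus 3 SD of agonist-only control wells, with starting fluorescence near control levels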;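 further: agonist BAM8-22 given at a near maximal EC90 to ECmax level; peak minus minimum fluorescence divided by baseline after agonist addition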
HEK293 Ca flux = activity in parental HEK293 cells lacking MrgX1 | shares compounds with MrgX1 antagonist | Fluo-4 calcium fluorescence, FDSS | fluorescence ratio F(max-min)/F0 at 10 µM | 4,000 compounds, 2% hits | AID 624111;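 active means duplicate-averaged calcium fluorescence ratio at least three times the standard deviation of buffer wells, a nonspecific response in parental cells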
HEK293 Ca counter = counter-screen for MrgX1 allosteric activators: effect in parental HEK293 cells. shares compounds with MrgX1 antagonist. fluorescence ratio F(max-min)/F0 at 10 µM. 4,000 compounds, 0.4% hits. parental HEK293 calcium flux, Fluo-4 fluorescence ratio; hits give high values. AID 624114;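 active means calcium fluorescence ratio, averaged over duplicates, at least 3 SD of the buffer-well ratio, meaning a nonspecific response in receptor-free cells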;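 further: untransfected parental HEK293 lacking MrgX1 used as counterscreen for MrgX1 allosteric activators; fluorescence change taken during the second addition on a kinetic imager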
HEK293 Ca cntr2 = MrgX1 activator counter-screen hit in parental HEK293 cells. shares compounds with MrgX1 antagonist. Fluo-4 calcium fluorescence (FDSS); hits give high values. fluorescence ratio F(max-min)/F0 at 10 µM. 4,000 compounds, 8.7% hits;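 active means calcium fluorescence ratio at least three times the spread of buffer wells, meaning a non-specific response in parental cells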
A number is an active result; . = inactive; / = no result given.

SMILES | MrgX1 antagonist | MrgX1 ag | Kir21 inh | RGS4 pot | MrgX1 allo act | RGS4 block | MrgX1 antag conf | HEK293 Ca flux | HEK293 Ca counter | HEK293 Ca cntr2
Cc1ccccc1NC(=O)CCN1CCCCCC1 | -6.1 | . | . | . | . | . | . | . | . | .
CSc1cccc(NC(=O)C(C)C)c1 | . | . | . | . | . | . | / | / | / | /
c1ccc(COc2cccc(CNCc3cccnc3)c2)cc1 | . | . | . | . | . | . | / | / | / | /
CC(=O)NC1=NN(C(C)=O)C(c2ccccc2)S1 (centres undefined) | . | . | . | . | . | . | / | / | / | /
O=C(NCCCN1CCOCC1)c1ccc(Cl)c([N+](=O)[O-])c1 | . | . | . | . | . | . | / | / | / | /
CCN1CCN(S(=O)(=O)c2ccc(C(=O)Nc3sc4c(c3C(N)=O)CCN(CC)C4)cc2)CC1 | -9.4 | . | . | . | . | . | . | . | . | .
O=C(NCCc1ccccc1)c1ccc(-c2ccccc2Cl)o1 | -4.6 | . | . | . | . | . | . | . | . | .
O=C(c1cc(-c2ccc(Cl)cc2Cl)on1)N1CCCCCC1 | -5.3 | . | . | . | . | . | . | . | . | .
Cc1onc(-c2c(Cl)cccc2Cl)c1C(=O)N1C=CC(C(F)(F)F)=NCC1 | -9.2 | . | . | . | . | . | . | . | . | .
Cc1ccc(OCC(=O)NCCCNC(=O)COc2ccc(C)cc2)cc1 | / | / | . | . | / | . | / | / | / | /
Cc1ccc(-c2cc(-c3ccccc3O)nc(N/N=C/c3cccnc3)n2)cc1 | . | . | . | . | . | . | / | / | / | /
CCC1(CC)Cc2ccccc2C(=O)N1 | . | . | . | . | . | . | / | / | / | /
CCCCCCCCCn1ccc(=N)cc1 | . | . | . | . | . | . | / | / | / | /
Cc1ccc(C(=O)N2CCN(c3ccc(C(F)(F)F)cn3)CC2)cc1 | . | . | . | . | . | . | / | / | / | /
Cc1ccc(C(=O)COC(=O)C(C)N2C(=O)C3C4C=CC(C4)C3C2=O)cc1C (centres undefined) | . | . | . | . | . | . | / | / | / | /
CC(C)NC(=O)CN1CCC(c2nc3ccccc3[nH]2)CC1 | . | . | . | . | . | . | / | / | / | /
O=C(NCC1CC1)c1onc(CSc2ccc(F)cc2)c1C(=O)NCC1CC1 | . | . | . | . | . | . | / | / | / | /
Cc1cc(S(=O)(=O)Nc2ccc(C(=O)N3CCN(c4ccccc4O)CC3)cc2)ccc1F | -4.7 | . | . | . | . | . | 82% | . | . | .
CC1=Nc2ccc3ccccc3c2C1(C)C | -5.8 | . | . | . | . | . | . | . | . | .
Cc1ccc(C(NC(=O)N2CCOCC2)C(Cl)(Cl)Cl)cc1F (centres undefined) | -5.3 | . | . | . | . | . | 81% | . | . | .
Cc1cc(C)c(NC(=O)C2CCN(c3cnccn3)CC2)c(C)c1 | -6.1 | . | . | . | . | . | . | . | . | .
COc1ccc(C(CC(=O)O)c2ccc3c(c2)OCO3)cc1 (centres undefined) | . | . | . | . | . | . | / | / | / | /
CCCC[C@@H]1CNC(=O)C(=O)N1CC(C)(C)C | -7.2 | . | . | . | . | . | . | . | . | .
Cc1ccc(S(=O)(=O)NC(=O)c2ccccc2)cc1C(C)C | -8.09 | . | . | . | . | . | . | . | . | .
COc1ccc(NC(=S)Nc2cc(C)cc(C)n2)cc1OC | . | . | . | . | . | . | / | / | / | /
SMILES | MrgX1 antagonist | MrgX1 ag | Kir21 inh | RGS4 pot | MrgX1 allo act | RGS4 block | MrgX1 antag conf | HEK293 Ca flux | HEK293 Ca counter | HEK293 Ca cntr2
CCOC(=O)NC(NC(=O)OCC)C(=O)c1ccc(F)cc1 | -5.1 | . | . | . | . | . | . | . | . | .
CCCc1[nH]nc2c1C(c1ccccc1OC)C(C#N)=C(N)O2 (centres undefined) | . | . | . | . | . | . | / | / | / | /
CCC(CC)C(=O)Nc1nnc(SCC(=O)N2CCN(c3ccccc3OC)CC2)s1 | . | . | . | . | . | . | / | / | / | /
Cc1c(O)ccc(-c2[nH]ncc2-c2nc3ccccc3s2)c1O | . | . | . | . | . | . | / | / | / | /
O=C(O)CCNC(=O)C12CC3CC(CC(C3)C1)C2 | -8.1 | . | . | . | . | . | . | . | . | .
Cc1ccc(CSc2nnc(-c3cccs3)n2C)cc1 | . | . | . | . | . | . | / | / | / | /
COc1cc(/C=C2\C(=N)N3N=C(S(C)(=O)=O)SC3=NC2=O)cc(OC)c1OCCOc1ccc(C)cc1 | . | . | . | . | . | . | / | / | / | /
COc1ccc(CC(=O)OCC(=O)NCc2ccco2)cc1OC | -5.3 | . | . | . | . | . | . | . | . | .
CC(C)(C)N=C1NC(=NC(C)(C)C)c2ccccc21 | -5 | . | . | . | . | . | . | . | . | 51
Cc1ccc(NS(=O)(=O)c2cccc(C(=O)N3CCCCCC3)c2)cc1 | -5.5 | . | . | . | . | . | . | . | . | .
COc1cc(C)c(S(=O)(=O)NC2CC(C)(C)NC(C)(C)C2)cc1C | -8.3 | . | . | . | . | . | . | . | . | .
CC1CCc2c(sc3ncnc(SCC(=O)Nc4ccc(C(=O)O)cc4)c23)C1 (centres undefined) | . | . | . | . | . | . | / | / | / | /
COc1ccc(COC(=O)c2ccc(S(=O)(=O)N3CCC(C)CC3)cc2)cc1 | -6.8 | . | . | . | . | . | . | . | . | .
Cc1cc(C)c2cc3c(ccn3C3OC[C@H](O)[C@H](O)[C@H]3O)cc2n1 (some centres undefined) | -6.4 | . | . | . | . | . | . | . | . | .
O=[N+]([O-])c1ccccc1COc1ccc(Cl)c2cccnc12 | . | . | . | . | . | . | / | / | / | /
O=C(NCCOc1cccc2cccnc12)c1cccs1 | . | . | . | . | . | . | / | / | / | /
CCCCCCCCCC(=O)N1c2ccccc2NC(=O)C1CC(=O)Nc1ccc(C(=O)O)cc1 (centres undefined) | . | . | . | . | . | . | / | / | / | /
